Tests used:
Rattus norvegicus [1] = test: Gastric antisecretory activity in pylorus-ligated rat at a concentration of 50 mg/kg po, expressed as increase in mean pH; NS means no significant change; assay type: functional, organism-based; design: dose 50 mg/kg
Method in brief: (§1)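 Male Carworth Farms rats (270–360 g), fasted 18 h with water; compound in PEG 200 by gavage 1 h before pylorus ligation under ether. Killed 2 h after ligation; juice centrifuged, volume and pH measured, supernatant titrated with NaOH to pH 7.4, output = volume × titre. Mean of six to seven animals against controls.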

Rattus norvegicus [2] = test: Gastric antisecretory activity in pylorus-ligated rat at a concentration of 50 mg/kg perorally, expressed as increase in mean pH.; assay type: functional; conditions: route oral; method in brief: as §1
Rattus norvegicus [3] = test: Gastric antisecretory activity in pylorus ligated rat at a concentration of 50 mg/kg perorally, expressed as % decrease in mean titratable acid output of gastric juice in treated vs. control groups.; assay type: functional; conditions: route oral; method in brief: as §1
Rattus norvegicus [4] = test: Gastric antisecretory activity in pylorus ligated rat at a concentration of 50 mg/kg po, expressed as % decrease in mean titratable acid output of gastric juice in treated vs. control groups; NS means no significant change.; assay type: functional, organism-based; design: dose 50 mg/kg; method in brief: as §1
Rattus norvegicus [5] = test: Effect of peroral administration of compound on acid secretion inhibition in the PLR; NS means no significant dose response.; assay type: functional, organism-based
Method in brief: (§2)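 Rats (male Carworth Farms, 270–360 g) fasted 18 h; compound in PEG 200 by gavage 1 h before pylorus ligation under ether, six per group. Gastric contents collected 2 h post-ligation; pH, volume, titre (NaOH to pH 7.4) measured, output = volume × titre.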

Rattus norvegicus [6] = test: Effect of intraduodenal administration of compound on acid secretion inhibition in the PLR; Value ranges from 0.5-4.4; assay type: functional
Rattus norvegicus [7] = test: Effect of intravenous administration of compound on acid secretion inhibition in the PLR; Value ranges from 0.7-5.0; assay type: functional
Method in brief: (§3)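 Male Carworth Farms rats (270–360 g), fasted 18 h, pylorus ligated under ether; compound in PEG 200 given intravenously at ligation, six rats per group. Gastric contents taken 2 h after ligation, centrifuged, titrated with NaOH to pH 7.4; output = volume × titre.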

Rattus norvegicus [8] = test: Effect of peroral administration of compound on acid secretion inhibition in the PLR; Value ranges from 4.0-13.6; assay type: functional; method in brief: as §2
Rattus norvegicus [9] = test: Effect of intraduodenal administration of compound on acid secretion inhibition in the PLR; Value ranges from 0.6-6.7; assay type: functional
Rattus norvegicus [10] = test: Effect of intravenous administration of compound on acid secretion inhibition in the PLR; Value ranges from 1.5-9.5; assay type: functional; method in brief: as §3
Rattus norvegicus [11] = test: Effect of intraduodenal administration of compound on acid secretion inhibition in the PLR; Value ranges from 0.2-2.1; assay type: functional
Rattus norvegicus [12] = test: Effect of intravenous administration of compound on acid secretion inhibition in the PLR; Value ranges from 1.8-5.9; assay type: functional; method in brief: as §3
Rattus norvegicus [13] = test: Effect of peroral administration of compound on acid secretion inhibition in the PLR; Value ranges from 4.3-16.3; assay type: functional; method in brief: as §2
Rattus norvegicus [14] = test: Effect of intraduodenal administration of compound on acid secretion inhibition in the PLR; Value ranges from 0.3-2.9; assay type: functional
Rattus norvegicus [15] = test: Effect of intravenous administration of compound on acid secretion inhibition in the PLR; Value ranges from 4.0-19.3; assay type: functional; method in brief: as §3
Rattus norvegicus [16] = test: Gastric antisecretory activity, in pylorus ligated rat (PLR,50 mg/kg po), expressed as increase in mean pH; assay type: functional; method in brief: as §1
Rattus norvegicus [17] = test: Gastric antisecretory activity, in pylorus ligated rat (PLR,50 mg/kg po), expressed as % decrease in mean titratable acid output of gastric juice in treated vs. control groups; assay type: functional; method in brief: as §1
Rattus norvegicus [18] = test: Gastric antisecretory activity in pylorus-ligated rat at a concentration of 50 mg/kg po, expressed as increase in mean pH; NS means no significant change.; assay type: functional, organism-based; design: dose 50 mg/kg; method in brief: as §1
Rattus norvegicus [19] = test: Effect of intraduodenal administration of compound on acid secretion inhibition in the PLR; Value ranges from 4.7-9; assay type: functional
Rattus norvegicus [20] = test: Effect of peroral administration of compound on acid secretion inhibition in the PLR; Value ranges from 8.8-14.7; assay type: functional
Rattus norvegicus [21] = test: Effect of intraduodenal administration of compound on acid secretion inhibition in the PLR; Value ranges from 0.5-2.7; assay type: functional
Rattus norvegicus [22] = test: Effect of peroral administration of compound on acid secretion inhibition in the PLR; Value ranges from 4.1-12.1; assay type: functional
Rattus norvegicus [23] = test: Effect of intraduodenal administration of compound on acid secretion inhibition in the PLR; Value ranges from 0.9-4.7; assay type: functional
Rattus norvegicus [24] = test: Effect of peroral administration of compound on acid secretion inhibition in the PLR; Value ranges from 2.6-8.5; assay type: functional; method in brief: as §2
Rattus norvegicus [25] = test: Effect of peroral administration of compound on acid secretion inhibition in the PLR;Value ranges from 3.6-12.2; assay type: functional; method in brief: as §2

Row | SMILES | Delta pH (Rattus norvegicus [2]) | Delta TAO (Rattus norvegicus [3]) | also measured
1 | c1ccc2c(c1)Oc1ccccc1C2Nc1nccs1 |  |  | Delta pH (Rattus norvegicus [1]): Not significant
2 | c1ccc2c(c1)Oc1ccccc1C2NCc1ccncc1 | 3.6 | 77 | 
3 | CN(Cc1cccnc1)C1c2ccccc2Oc2ccccc21 | 3.6 | 92 | 
4 | O=S(=O)(NC1c2ccccc2Oc2ccccc21)c1ccccc1 |  |  | Delta pH (Rattus norvegicus [1]): Not significant; Delta TAO (Rattus norvegicus [4]): Not significant
5 | c1ccc2c(c1)Oc1ccccc1C2NCCn1ccnc1 | 5.8 | 98 | ED50 (Rattus norvegicus [5]): Not significant; ED50 (Rattus norvegicus [6]): 1.7 mg/kg; ED50 (Rattus norvegicus [7]): 2 mg/kg; ED50 (Rattus norvegicus [8]): 7.7 mg/kg; ED50 (Rattus norvegicus [9]): 2.4 mg/kg; ED50 (Rattus norvegicus [10]): 3.3 mg/kg
6 | CN(C)C1CCCN(C2c3ccccc3Oc3ccccc32)C1 (stereo unspecified) | 3.1 | 80 | ED50 (Rattus norvegicus [5]): Not significant; ED50 (Rattus norvegicus [11]): 0.9 mg/kg; ED50 (Rattus norvegicus [12]): 3.2 mg/kg; ED50 (Rattus norvegicus [13]): 8.9 mg/kg; ED50 (Rattus norvegicus [14]): 1.2 mg/kg; ED50 (Rattus norvegicus [15]): 6.3 mg/kg
7 | c1ccc2c(c1)Oc1ccccc1C2NC1=NCCS1 | 3.6 | 95 | 
8 | c1cncc(C2CCCN2C2c3ccccc3Oc3ccccc32)c1 (stereo unspecified) | 1.8 | 65 | 
9 | c1ccc(CCNC2c3ccccc3Oc3ccccc32)nc1 | 5.9 | 99 | 
10 | CCO/C(C)=N\C1c2ccccc2Oc2ccccc21 |  |  | Delta pH (Rattus norvegicus [16]): 4.4; Delta TAO (Rattus norvegicus [17]): 97
11 | c1ccc(NNC2c3ccccc3Oc3ccccc32)cc1 |  |  | Delta pH (Rattus norvegicus [1]): Not significant
12 | CN(C1c2ccccc2Oc2ccccc21)C1c2ccccc2Oc2ccccc21 |  | 72 | Delta pH (Rattus norvegicus [18]): Not significant
13 | CN1CCCN(C2c3ccccc3Oc3ccccc32)CC1 | 4.6 | 92 | 
14 | CCN1CCCC(N(C)C2c3ccccc3Oc3ccccc32)C1 (stereo unspecified) | 5.1 | 98 | 
15 | CN(C)CC1CCCCN1C1c2ccccc2Oc2ccccc21 (stereo unspecified) | 5.2 | 95 | 
16 | CC1=NCCN1CCNC1c2ccccc2Oc2ccccc21 | 3 | 88 | 
17 | Cc1cc(C)n(C2c3ccccc3Oc3ccccc32)n1 |  |  | Delta pH (Rattus norvegicus [1]): Not significant; Delta TAO (Rattus norvegicus [4]): Not significant
18 | c1cnc(NC2c3ccccc3Oc3ccccc32)nc1 |  | 48 | Delta pH (Rattus norvegicus [1]): Not significant
19 | CC(CCCc1ccccn1)NC1c2ccccc2Oc2ccccc21 (stereo unspecified) | 6.1 | 100 | 
20 | C=CCNC1c2ccccc2Oc2ccccc21 | 4.4 |  | Delta TAO (Rattus norvegicus [4]): Not significant
21 | NS(=O)(=O)NC1c2ccccc2Oc2ccccc21 | 2 | 87 | 
22 | c1cncc(CNC2c3ccccc3Oc3ccccc32)c1 | 4.2 | 94 | 
23 | O=S1(=O)CCC(NC2c3ccccc3Oc3ccccc32)C1 (stereo unspecified) | 1.5 | 57 | 
24 | CCN(CCc1ccccn1)C1c2ccccc2Oc2ccccc21 | 4.3 | 86 | 
25 | CC(Cc1ccccn1)NC1c2ccccc2Oc2ccccc21 (stereo unspecified) | 3.8 | 89 | ED50 (Rattus norvegicus [19]): 6.3 m equiv [H+] l-1; ED50 (Rattus norvegicus [5]): Not significant; ED50 (Rattus norvegicus [20]): 11.4 m equiv [H+] l-1; Acid output (Rattus norvegicus [21]): 1.3 u equiv of [H+] 2hr-1; Acid output (Rattus norvegicus [22]): 7.3 u equiv of [H+] 2hr-1; Volume (Rattus norvegicus [23]): 2.2 ml 2hr-1

Row | SMILES | Delta pH (Rattus norvegicus [2]) | Delta TAO (Rattus norvegicus [3]) | also measured
26 | c1ccc2c(c1)Oc1ccccc1C2N1CCNCC1 | 5.3 | 98 | 
27 | c1ccc(CNC2c3ccccc3Oc3ccccc32)nc1 | 4.8 | 96 | 
28 | NC(=O)N(O)C1c2ccccc2Oc2ccccc21 |  |  | Delta pH (Rattus norvegicus [16]): 1.9; Delta TAO (Rattus norvegicus [17]): 88
29 | c1ccc(N2CCN(C3c4ccccc4Oc4ccccc43)CC2)nc1 |  |  | Delta pH (Rattus norvegicus [1]): Not significant; ED50 (Rattus norvegicus [4]): Not significant
30 | O=C(NC1c2ccccc2Oc2ccccc21)OCc1ccccc1 |  |  | Delta pH (Rattus norvegicus [18]): Not significant; Delta TAO (Rattus norvegicus [4]): Not significant
31 | CC(=N)NC1c2ccccc2Oc2ccccc21 | 1.1 | 88 | 
32 | CS(=O)(=O)NC1c2ccccc2Oc2ccccc21 |  |  | Delta pH (Rattus norvegicus [1]): Not significant; Delta TAO (Rattus norvegicus [4]): Not significant
33 | c1cncc(NC2c3ccccc3Oc3ccccc32)c1 |  |  | Delta pH (Rattus norvegicus [1]): Not significant; Delta TAO (Rattus norvegicus [4]): Not significant
34 | CN(CCc1ccccn1)C1c2ccccc2Oc2ccccc21 | 5.6 | 99 | ED50 (Rattus norvegicus [5]): Not significant; ED50 (Rattus norvegicus [24]): 4.8 mg/kg
35 | c1ccc(CNC2c3ccccc3Oc3ccccc32)cc1 | 1.9 | 69 | 
36 | c1ccc2c(c1)Oc1ccccc1C2NCCN1CCOCC1 | 2.6 | 47 | 
37 | C=CCN(CC=C)C1c2ccccc2Oc2ccccc21 | 1.3 |  | 
38 | CN1CCC(NC2c3ccccc3Oc3ccccc32)CC1 | 6.4 | 99 | 
39 | c1ccc(CCCNC2c3ccccc3Oc3ccccc32)nc1 | 5.7 | 99 | 
40 | CCOC(=O)N1CCN(C2c3ccccc3Oc3ccccc32)CC1 | 2.2 |  | 
41 | O=C(NC1c2ccccc2Oc2ccccc21)c1ccccc1O |  |  | Delta pH (Rattus norvegicus [18]): Not significant; Delta TAO (Rattus norvegicus [4]): Not significant
42 | CN1CCN(C2c3ccccc3Oc3ccccc32)CC1 | 5.4 | 97 | ED50 (Rattus norvegicus [5]): Not significant; ED50 (Rattus norvegicus [25]): 6.8 mg/kg
43 | c1ccc(NNC2c3ccccc3Oc3ccccc32)nc1 | 1.4 | 73 | 
44 | c1ccc2c(c1)Oc1ccccc1C2NC1CN2CCC1CC2 (stereo unspecified) | 2.4 | 65 | 
45 | CN(C)C1CCN(C2c3ccccc3Oc3ccccc32)CC1 | 5.8 | 97 | 
46 | c1ccc2c(c1)Oc1ccccc1C2NCC1CCCCO1 (stereo unspecified) | 3.6 | 87 | 
47 | NC1c2ccccc2Oc2ccccc21 | 4.5 | 93 | 
48 | O=CNNC1c2ccccc2Oc2ccccc21 |  |  | Delta pH (Rattus norvegicus [16]): 2; Delta TAO (Rattus norvegicus [17]): 80
49 | O=C1CCC(=O)N1C1c2ccccc2Oc2ccccc21 |  |  | Delta pH (Rattus norvegicus [18]): Not significant; Delta TAO (Rattus norvegicus [4]): Not significant

Reference: ChEMBL document CHEMBL1122278, “Gastric antisecretory 9H-xanthen-9-amines” (1983)
